In ChEMBL document CHEMBL4190262, “Tuning of β-glucosidase and α-galactosidase inhibition by generation and in situ screening of a library of pyrrolidine-triazole hybrid molecules” (Eur J Med Chem, 2017):
The source made the active and inactive calls. The rule behind the calls is not given here.

Key:
Bos taurus [1] = species: Bos taurus; assay: Inhibition of bovine kidney alpha-L-fucosidase at 1 mM using p-nitrophenyl glycopyranoside preincubated for 5 mins followed by substrate addition measured after 20 mins by visible absorption spectroscopic method relative to control
In short: (§1)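 Test compound at 1 mM in well. Mix: 0.01–0.5 units/mL enzyme plus 10 mM p-nitrophenyl glycopyranoside (aqueous solution), buffered to the enzyme's optimal pH. Enzyme and inhibitor preincubated 5 min at rt. Substrate then added and incubated 20 min at 37 °C. Stopped with sodium borate (pH 9.8). p-Nitrophenolate read at 405 nm. Duplicates averaged.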

[2] = molecular target: T1, Beta-galactosidase (Aspergillus oryzae) (UniProt B7VU80); assay: Inhibition of Aspergillus oryzae beta-galactosidase at 1 mM using p-nitrophenyl glycopyranoside preincubated for 5 mins followed by substrate addition measured after 20 mins by visible absorption spectroscopic method relative to control; in short: as §1
T1 sequence (whole entry): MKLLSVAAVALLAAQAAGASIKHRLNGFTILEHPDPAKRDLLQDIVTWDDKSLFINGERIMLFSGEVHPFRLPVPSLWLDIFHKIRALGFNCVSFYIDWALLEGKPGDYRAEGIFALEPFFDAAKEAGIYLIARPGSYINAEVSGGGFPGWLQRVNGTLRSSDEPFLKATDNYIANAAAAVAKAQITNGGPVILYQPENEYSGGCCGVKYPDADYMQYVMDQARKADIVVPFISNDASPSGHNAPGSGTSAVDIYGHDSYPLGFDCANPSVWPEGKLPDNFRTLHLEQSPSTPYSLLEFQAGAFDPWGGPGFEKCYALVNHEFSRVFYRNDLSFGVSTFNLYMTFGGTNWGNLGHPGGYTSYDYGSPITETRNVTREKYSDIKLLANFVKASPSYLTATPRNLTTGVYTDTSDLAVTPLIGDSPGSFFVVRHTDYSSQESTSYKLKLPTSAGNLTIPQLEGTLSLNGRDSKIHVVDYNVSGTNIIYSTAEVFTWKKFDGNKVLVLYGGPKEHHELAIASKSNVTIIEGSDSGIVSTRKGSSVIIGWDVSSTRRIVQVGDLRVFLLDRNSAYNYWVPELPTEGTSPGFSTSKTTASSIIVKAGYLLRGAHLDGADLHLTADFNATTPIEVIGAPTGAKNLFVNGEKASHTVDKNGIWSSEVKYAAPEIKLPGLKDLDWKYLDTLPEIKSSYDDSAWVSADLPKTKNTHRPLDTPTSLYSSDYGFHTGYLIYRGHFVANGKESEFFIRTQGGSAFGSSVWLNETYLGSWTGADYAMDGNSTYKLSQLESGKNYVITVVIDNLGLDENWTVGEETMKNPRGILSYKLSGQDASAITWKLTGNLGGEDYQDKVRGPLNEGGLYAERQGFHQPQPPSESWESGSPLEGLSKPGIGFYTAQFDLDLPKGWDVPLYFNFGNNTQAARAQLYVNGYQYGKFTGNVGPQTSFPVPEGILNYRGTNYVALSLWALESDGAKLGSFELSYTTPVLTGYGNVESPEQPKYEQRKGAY

Aspergillus niger = assay: Inhibition of Aspergillus niger amyloglucosidase at 1 mM using p-nitrophenyl glycopyranoside preincubated for 5 mins followed by substrate addition measured after 20 mins by visible absorption spectroscopic method relative to control; in short: as §1
[3] = molecular target: Beta-galactosidase (Escherichia coli) (UniProt Q8VNN2); assay: Inhibition of Escherichia coli beta-galactosidase at 1 mM using p-nitrophenyl glycopyranoside preincubated for 5 mins followed by substrate addition measured after 20 mins by visible absorption spectroscopic method relative to control; in short: as §1
[4] = molecular target: Alpha-galactosidase (Coffea arabica) (UniProt Q42656); assay: Inhibition of coffee beans alpha-galactosidase at 1 mM using p-nitrophenyl glycopyranoside preincubated for 5 mins followed by substrate addition measured after 20 mins by visible absorption spectroscopic method relative to control; in short: as §1
Prunus dulcis = assay: Inhibition of almond beta-glucosidase at 1 mM using p-nitrophenyl glycopyranoside preincubated for 5 mins followed by substrate addition measured after 20 mins by visible absorption spectroscopic method relative to control; in short: as §1
Alpha-galactosidase = Alpha-galactosidase (Coffea arabica, UniProt Q42656); assay: Inhibition of coffee beans alpha-galactosidase using p-nitrophenyl glycopyranoside preincubated for 5 mins followed by substrate addition measured after 20 mins by visible absorption spectroscopic method
In short: (§2)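 IC50 determined only for compounds giving ≥80% inhibition at 1 mM, read from plots of % inhibition versus inhibitor concentration. p-Nitrophenyl glycopyranoside substrate (10 mM solution) at the enzyme's optimal pH, with 0.01–0.5 units/mL enzyme. 5 min rt preincubation with enzyme, then 20 min at 37 °C. Borate stop (pH 9.8), absorbance at 405 nm. Duplicates averaged.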

Canavalia ensiformis = assay: Inhibition of jack bean beta-N-acetylglucosaminidase at 1 mM using p-nitrophenyl glycopyranoside preincubated for 5 mins followed by substrate addition measured after 20 mins by visible absorption spectroscopic method relative to control; in short: as §1
Oryza sativa = assay: Inhibition of rice alpha-glucosidase at 1 mM using p-nitrophenyl glycopyranoside preincubated for 5 mins followed by substrate addition measured after 20 mins by visible absorption spectroscopic method relative to control; in short: as §1
Cornu aspersum = assay: Inhibition of snail beta-mannosidase at 1 mM using p-nitrophenyl glycopyranoside preincubated for 5 mins followed by substrate addition measured after 20 mins by visible absorption spectroscopic method relative to control; in short: as §1
Saccharomyces cerevisiae = assay: Inhibition of yeast alpha glucosidase at 1 mM using p-nitrophenyl glycopyranoside preincubated for 5 mins followed by substrate addition measured after 20 mins by visible absorption spectroscopic method relative to control; in short: as §1
[5] = Inhibition of almond beta-glucosidase using p-nitrophenyl glycopyranoside preincubated for 5 mins followed by substrate addition measured after 20 mins by visible absorption spectroscopic method; set-up: species or system Prunus dulcis; in short: as §2
[6] = molecular target: T2, Alpha-mannosidase (Canavalia ensiformis) (UniProt C0HJB3); assay: Inhibition of jack bean alpha-mannosidase at 1 mM using p-nitrophenyl glycopyranoside preincubated for 5 mins followed by substrate addition measured after 20 mins by visible absorption spectroscopic method relative to control; in short: as §1
T2 sequence (whole entry): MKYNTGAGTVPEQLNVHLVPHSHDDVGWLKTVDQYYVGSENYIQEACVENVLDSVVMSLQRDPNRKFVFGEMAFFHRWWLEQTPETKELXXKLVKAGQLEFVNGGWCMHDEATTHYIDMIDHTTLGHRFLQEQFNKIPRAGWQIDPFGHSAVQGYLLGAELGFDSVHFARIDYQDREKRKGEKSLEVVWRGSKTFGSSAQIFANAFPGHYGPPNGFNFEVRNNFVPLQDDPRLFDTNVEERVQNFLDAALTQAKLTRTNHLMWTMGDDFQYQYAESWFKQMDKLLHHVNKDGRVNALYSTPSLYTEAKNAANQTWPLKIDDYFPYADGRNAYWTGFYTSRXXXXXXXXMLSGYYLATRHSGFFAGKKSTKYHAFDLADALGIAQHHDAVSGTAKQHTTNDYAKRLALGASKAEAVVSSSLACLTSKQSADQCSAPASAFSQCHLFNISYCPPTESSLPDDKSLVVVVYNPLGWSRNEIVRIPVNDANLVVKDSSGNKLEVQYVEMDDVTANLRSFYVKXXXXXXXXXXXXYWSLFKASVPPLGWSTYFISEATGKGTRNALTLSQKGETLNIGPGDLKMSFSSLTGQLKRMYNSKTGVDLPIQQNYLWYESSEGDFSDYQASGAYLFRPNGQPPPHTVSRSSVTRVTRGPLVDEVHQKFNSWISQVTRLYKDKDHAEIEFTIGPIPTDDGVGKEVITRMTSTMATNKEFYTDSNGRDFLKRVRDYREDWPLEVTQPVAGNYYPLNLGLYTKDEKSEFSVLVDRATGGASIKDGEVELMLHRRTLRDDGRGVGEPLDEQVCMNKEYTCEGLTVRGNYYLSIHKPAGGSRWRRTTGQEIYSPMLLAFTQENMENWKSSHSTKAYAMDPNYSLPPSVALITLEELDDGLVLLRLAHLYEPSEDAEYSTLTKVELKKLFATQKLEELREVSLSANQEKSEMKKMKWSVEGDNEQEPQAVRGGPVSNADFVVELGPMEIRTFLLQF

Beta-galactosidase = molecular target: T3, Beta-galactosidase (Bos taurus, UniProt Q58D55); assay: Inhibition of bovine liver beta-galactosidase using p-nitrophenyl glycopyranoside preincubated for 5 mins followed by substrate addition measured after 20 mins by visible absorption spectroscopic method; in short: as §2
T3 sequence (Q58D55 whole entry): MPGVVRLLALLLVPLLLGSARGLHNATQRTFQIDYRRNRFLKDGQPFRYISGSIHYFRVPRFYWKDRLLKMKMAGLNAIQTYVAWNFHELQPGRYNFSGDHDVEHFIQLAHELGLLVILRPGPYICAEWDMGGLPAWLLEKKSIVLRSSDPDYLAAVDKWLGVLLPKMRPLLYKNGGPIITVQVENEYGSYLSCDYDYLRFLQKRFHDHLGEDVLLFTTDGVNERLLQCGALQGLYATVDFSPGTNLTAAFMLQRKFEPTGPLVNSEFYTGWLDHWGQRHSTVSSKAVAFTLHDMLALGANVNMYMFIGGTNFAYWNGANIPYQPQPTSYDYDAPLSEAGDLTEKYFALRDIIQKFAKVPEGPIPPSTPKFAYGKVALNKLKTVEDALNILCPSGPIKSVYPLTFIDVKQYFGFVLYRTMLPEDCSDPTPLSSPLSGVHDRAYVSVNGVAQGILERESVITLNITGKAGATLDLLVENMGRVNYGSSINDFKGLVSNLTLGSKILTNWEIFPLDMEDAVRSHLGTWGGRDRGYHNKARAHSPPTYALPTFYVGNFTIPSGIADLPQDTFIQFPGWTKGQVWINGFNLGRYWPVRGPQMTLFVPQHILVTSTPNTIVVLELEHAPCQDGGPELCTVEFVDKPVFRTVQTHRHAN

[7] = molecular target: Alpha-galactosidase (Coffea arabica) (UniProt Q42656); assay: Inhibition of coffee beans alpha-galactosidase at 50 uM using p-nitrophenyl glycopyranoside preincubated for 5 mins followed by substrate addition measured after 20 mins by visible absorption spectroscopic method relative to control
In short: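 Crude triazoles from in situ CuAAC (ascorbate/CuSO4, 24 h rt, water-diluted) were screened at 50 μM per well, assuming full conversion. Enzyme was coffee bean α-galactosidase at pH 6, 37 °C, with p-nitrophenyl glycoside substrate and 405 nm read-out. Blanks of CuSO4, ascorbate and each alkyne were run.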

[8] = molecular target: T4, Alpha-galactosidase A (Homo sapiens) (UniProt P06280); assay: Inhibition of human lysosomal alpha-galactosidase A at 1 mM using 4-methylumbelliferyl-alpha-D-galactopyranoside as substrate preincubated for 45 mins followed by substrate addition measured after 30 mins by fluorescence spectroscopic method relative to control
T4 sequence (whole entry): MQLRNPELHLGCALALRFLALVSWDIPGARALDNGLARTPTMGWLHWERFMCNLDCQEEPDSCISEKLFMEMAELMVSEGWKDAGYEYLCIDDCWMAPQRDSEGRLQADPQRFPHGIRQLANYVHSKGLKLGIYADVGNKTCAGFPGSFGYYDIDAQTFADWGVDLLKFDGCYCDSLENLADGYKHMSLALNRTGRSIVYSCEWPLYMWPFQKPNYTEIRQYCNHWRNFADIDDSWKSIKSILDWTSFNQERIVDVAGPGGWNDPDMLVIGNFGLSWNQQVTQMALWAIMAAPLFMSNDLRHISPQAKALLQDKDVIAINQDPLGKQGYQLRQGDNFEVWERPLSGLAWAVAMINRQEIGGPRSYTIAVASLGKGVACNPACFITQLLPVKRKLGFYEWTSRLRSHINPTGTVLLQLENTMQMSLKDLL
In short: (§3)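 Enzyme in 100 mM McIlvaine buffer pH 5.2 with 0.25% sodium taurocholate and 0.1% Triton X-100, with inhibitor. Preincubated at 0 °C for 45 min, then started with 3 mM 4-methylumbelliferyl glycoside substrate solution and incubated 30 min at 37 °C. Stopped with 400 mM glycine-NaOH pH 10.6. 4-Methylumbelliferone fluorescence read at ex 362/em 450 nm.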

[9] = molecular target: T5, Lysosomal acid glucosylceramidase (Homo sapiens, UniProt P04062); assay: Inhibition of human lysosomal beta-glucocerebrosidase using 4-methylumbelliferyl-beta-D-glucopyranoside as substrate preincubated for 45 mins followed by substrate addition measured after 30 mins by fluorescence spectroscopic method; in short: as §3
T5 sequence (P04062 whole entry): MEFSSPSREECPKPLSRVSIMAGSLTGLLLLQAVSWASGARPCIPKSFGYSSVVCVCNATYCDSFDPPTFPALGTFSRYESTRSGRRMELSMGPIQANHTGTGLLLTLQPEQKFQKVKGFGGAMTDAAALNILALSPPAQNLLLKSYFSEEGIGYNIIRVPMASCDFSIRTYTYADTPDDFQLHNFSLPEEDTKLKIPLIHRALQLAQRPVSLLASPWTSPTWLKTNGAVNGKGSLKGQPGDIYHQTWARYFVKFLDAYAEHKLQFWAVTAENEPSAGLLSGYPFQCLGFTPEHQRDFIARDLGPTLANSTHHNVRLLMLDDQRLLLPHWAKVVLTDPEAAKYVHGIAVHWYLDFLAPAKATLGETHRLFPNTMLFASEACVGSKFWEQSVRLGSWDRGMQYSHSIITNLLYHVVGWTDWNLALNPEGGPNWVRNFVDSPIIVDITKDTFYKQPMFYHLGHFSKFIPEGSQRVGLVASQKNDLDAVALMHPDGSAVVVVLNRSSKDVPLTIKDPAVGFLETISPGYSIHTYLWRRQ

[10] = Selectivity ratio of IC50 for human lysosomal alpha-galactosidase A to IC50 for coffee beans alpha-galactosidase
Bos taurus [11] = species: Bos taurus; assay: Inhibition of bovine liver beta-glucosidase at 1 mM using p-nitrophenyl glycopyranoside preincubated for 5 mins followed by substrate addition measured after 20 mins by visible absorption spectroscopic method relative to control; in short: as §1

Chain of Alpha-galactosidase (Q42656 whole entry): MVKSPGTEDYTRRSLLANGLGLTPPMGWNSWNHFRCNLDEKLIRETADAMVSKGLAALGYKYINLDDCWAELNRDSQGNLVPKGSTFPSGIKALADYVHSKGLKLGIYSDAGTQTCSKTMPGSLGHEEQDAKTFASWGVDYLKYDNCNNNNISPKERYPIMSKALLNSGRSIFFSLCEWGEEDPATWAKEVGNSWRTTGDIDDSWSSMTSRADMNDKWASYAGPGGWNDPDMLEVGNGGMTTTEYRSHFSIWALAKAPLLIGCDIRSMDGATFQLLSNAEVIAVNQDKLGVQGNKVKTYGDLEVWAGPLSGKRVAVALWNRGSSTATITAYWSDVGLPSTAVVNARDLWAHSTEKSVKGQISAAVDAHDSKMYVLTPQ
Chain of Alpha-galactosidase (Coffea arabica) (Q42656 16-378 limits assumed): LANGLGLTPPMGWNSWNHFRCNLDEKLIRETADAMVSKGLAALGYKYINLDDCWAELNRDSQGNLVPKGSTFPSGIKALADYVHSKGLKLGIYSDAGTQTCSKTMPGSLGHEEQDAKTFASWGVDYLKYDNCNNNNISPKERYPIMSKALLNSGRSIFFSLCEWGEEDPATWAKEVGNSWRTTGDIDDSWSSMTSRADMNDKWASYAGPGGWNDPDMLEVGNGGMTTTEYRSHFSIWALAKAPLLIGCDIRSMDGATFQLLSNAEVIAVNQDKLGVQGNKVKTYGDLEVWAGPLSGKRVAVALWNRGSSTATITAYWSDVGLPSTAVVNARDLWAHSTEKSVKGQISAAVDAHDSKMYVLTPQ
Chain of Beta-galactosidase (Escherichia coli) (Q8VNN2 whole entry, looked up): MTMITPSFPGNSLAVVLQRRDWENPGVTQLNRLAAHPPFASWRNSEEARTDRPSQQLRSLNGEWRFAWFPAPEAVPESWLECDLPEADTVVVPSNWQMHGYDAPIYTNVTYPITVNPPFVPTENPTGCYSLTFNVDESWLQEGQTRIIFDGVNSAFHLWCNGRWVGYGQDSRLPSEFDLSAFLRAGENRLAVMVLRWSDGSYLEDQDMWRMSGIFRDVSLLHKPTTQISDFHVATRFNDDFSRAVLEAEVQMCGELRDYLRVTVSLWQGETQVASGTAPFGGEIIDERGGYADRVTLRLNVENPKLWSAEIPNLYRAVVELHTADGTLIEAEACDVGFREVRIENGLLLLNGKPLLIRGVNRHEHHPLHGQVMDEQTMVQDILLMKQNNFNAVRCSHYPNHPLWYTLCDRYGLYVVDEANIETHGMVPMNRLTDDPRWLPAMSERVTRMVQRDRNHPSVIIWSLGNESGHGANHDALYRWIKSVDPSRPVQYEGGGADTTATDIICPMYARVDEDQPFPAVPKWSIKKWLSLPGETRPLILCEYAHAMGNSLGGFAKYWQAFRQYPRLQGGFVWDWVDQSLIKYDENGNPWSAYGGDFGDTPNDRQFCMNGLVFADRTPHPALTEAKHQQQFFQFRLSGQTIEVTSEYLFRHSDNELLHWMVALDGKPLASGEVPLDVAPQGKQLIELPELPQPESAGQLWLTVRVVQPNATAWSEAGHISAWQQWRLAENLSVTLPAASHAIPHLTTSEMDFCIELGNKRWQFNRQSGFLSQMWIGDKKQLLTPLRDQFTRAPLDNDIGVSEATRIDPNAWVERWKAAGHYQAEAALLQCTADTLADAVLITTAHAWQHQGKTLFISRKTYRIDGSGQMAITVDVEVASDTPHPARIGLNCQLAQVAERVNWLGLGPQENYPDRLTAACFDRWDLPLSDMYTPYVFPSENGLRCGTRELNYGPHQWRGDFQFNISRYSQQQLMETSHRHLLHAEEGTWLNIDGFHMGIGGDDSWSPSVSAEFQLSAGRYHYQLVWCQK

inhibition (Prunus dulcis) [%]	IC50 (Alpha-galactosidase) [µM]	IC50 [5] [µM]	IC50 (Beta-galactosidase) [µM]	inhibition [8] [%]	IC50 [9] [µM]	Ratio IC50 [10]	inhibition (Bos taurus [11]) [%]	SMILES	inhibition (Bos taurus [1])	inhibition [2] [%]	inhibition (Aspergillus niger)	inhibition [3]	inhibition [4] [%]	inhibition (Canavalia ensiformis)	inhibition (Oryza sativa)	inhibition (Cornu aspersum)	inhibition (Saccharomyces cerevisiae)	inhibition [6]	inhibition [7] [%]
96	107	11	–	–	–	–	–	O[C@@H]1[C@H](O)CN[C@@H]1CCn1cc(-c2ccccc2)nn1	49%	78	inactive	60%	89	inactive	inactive	inactive	inactive	inactive	–
< 50	17	–	42	< 50	19	10	< 50	COc1ccc2cc(-c3cn(C[C@H]4NC[C@@H](O)[C@H]4O)nn3)ccc2c1	–	–	–	–	–	–	–	–	–	–	64

SMILES	inhibition (Prunus dulcis) [%]	IC50 (Alpha-galactosidase) [µM]	IC50 [5] [µM]	IC50 (Beta-galactosidase) [µM]	inhibition [8] [%]	IC50 [9] [µM]	Ratio IC50 [10]	inhibition (Bos taurus [11]) [%]	inhibition (Bos taurus [1])	inhibition [2] [%]	inhibition (Aspergillus niger)	inhibition [3]	inhibition [4] [%]	inhibition (Canavalia ensiformis)	inhibition (Oryza sativa)	inhibition (Cornu aspersum)	inhibition (Saccharomyces cerevisiae)	inhibition [6]	inhibition [7] [%]
[N-]=[N+]=NC[C@H]1NC[C@@H](O)[C@H]1O	89	127	–	–	–	–	–	–	inactive	50	inactive	inactive	88	inactive	inactive	inactive	inactive	43%	38
